{"source": "ChEMBL document CHEMBL1944532", "about": "“Synthesis and evaluation of anticancer activity of some novel 6-aryl-2-(p-sulfamylphenyl)-pyridazin-3(2H)-ones” (Eur J Med Chem, 2012)", "key": {"LOX IMVI": {"tested_on": "LOX IMVI", "test": "Antitumor activity against human LOXIMVI cells implanted in mouse dosed qd for 4 days by formazan dye-based hollow fiber assay", "format": "functional, organism-based", "in_short": "(§1)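 Cells grown inside polyvinylidene fluoride hollow fibers; each line implanted into both intraperitoneal and subcutaneous compartments in mice. Compound given ip at two doses on a QD x 4 schedule. Fibers then recovered and viable cell mass measured by formazan dye conversion. Scored 2 per dose giving ≥50% reduction in viable cell mass (%T/C 50).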"}, "MCF7": {"tested_on": "MCF7", "test": "Cytotoxicity against human MCF7 cells assessed as cell growth at 10 uM after 48 hrs by SRB assay", "format": "functional", "details": "MCF7, 48 h, read-out: Activity", "in_short": "(§2)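 NCI primary single-dose screen at 10^-5 M against the full panel of about 60 human tumor cell lines. Cells were in RPMI-1640 with 5% fetal calf serum and 2 mM L-glutamine and preincubated 24 h. Compound was given in DMSO with 48 h exposure. Growth was estimated by sulforhodamine B protein assay.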"}, "MDA-MB-435": {"tested_on": "MDA-MB-435", "test": "Cytotoxicity against human MDA-MB-435 cells after 48 hrs by SRB assay", "format": "functional", "details": "MDA-MB-435, 48 h", "in_short": "(§3)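 NCI five-dose screen on the ~60-line human tumor panel. Cells grown in RPMI-1640 with 5% fetal calf serum and 2 mM L-glutamine, seeded at line-dependent density and preincubated 24 h. Compound added from DMSO at 10-fold dilutions from 10^-4 to 10^-8 M, continuous exposure 48 h. Growth read by sulforhodamine B protein stain. GI50, TGI and LC50 derived per line.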"}, "NCI-H460": {"tested_on": "NCI-H460", "test": "Cytotoxicity against human NCI-H460 cells after 48 hrs by SRB assay", "format": "functional", "details": "NCI-H460, 48 h", "in_short": "as §3"}, "RXF 393": {"tested_on": "RXF 393", "test": "Cytotoxicity against human RXF393 cells assessed as cell growth at 10 uM after 48 hrs by SRB assay", "format": "functional", "details": "RXF 393, 48 h, read-out: Activity", "in_short": "as §2"}, "BT-549": {"tested_on": "BT-549", "test": "Cytotoxicity against human BT549 cells assessed as cell growth at 10 uM after 48 hrs by SRB assay", "format": "functional", "details": "BT-549, 48 h, read-out: Activity", "in_short": "(§4)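 NCI primary single-dose screen at 10^-5 M against the ~60 human tumour cell line panel. Cells grown in RPMI-1640 with 5% fetal calf serum and 2 mM L-glutamine and pre-incubated 24 h before compound addition. Compound added from DMSO solution with 48 h exposure. Growth read by sulforhodamine B protein staining.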"}, "SN12C": {"tested_on": "SN12C", "test": "Cytotoxicity against human SN12C cells assessed as cell growth at 10 uM after 48 hrs by SRB assay", "format": "functional", "details": "read-out: Activity", "in_short": "(§5)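 NCI primary one-dose screen at 10^-5 M against the full panel of about 60 human tumour cell lines, run to the NCI Drug Evaluation Branch protocol.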"}, "SR": {"tested_on": "SR", "test": "Cytotoxicity against human SR cells after 48 hrs by SRB assay", "format": "functional", "in_short": "(§6)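 NCI 60-cell-line five-dose screen. Cells were grown in 1640 medium with 5% fetal calf serum and 2 mM L-glutamine, with inoculum density set by cell line, and pre-incubated 24 h. Compound in DMSO was added at 10^-4 to 10^-8 M (10-fold steps) with 48 h continuous exposure. Growth was read by SRB protein assay, and GI50, TGI and LC50 were derived from dose-response.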"}, "Malme-3M": {"tested_on": "Malme-3M", "test": "Cytotoxicity against human MALME-3M cells assessed as cell growth at 10 uM after 48 hrs by SRB assay", "format": "functional", "details": "read-out: Activity", "in_short": "as §2"}, "KM12": {"tested_on": "KM12", "test": "Cytotoxicity against human KM12 cells assessed as cell growth at 10 uM after 48 hrs by SRB assay", "format": "functional", "details": "KM12, 48 h, read-out: Activity", "in_short": "as §2"}, "HCT-15": {"tested_on": "HCT-15", "test": "Cytotoxicity against human HCT15 cells assessed as cell growth at 10 uM after 48 hrs by SRB assay", "format": "functional", "details": "HCT-15, 48 h, read-out: Activity", "in_short": "as §4"}, "[1]": {"test": "Toxicity in ip dosed athymic nude mouse assessed as body weight loss after 2 weeks", "format": "organism-based", "details": "in vivo", "in_short": "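Maximum tolerated dose determination in athymic nude mice. Single ip injection of 400, 200 or 100 mg/kg, one mouse per dose. Compound solubilized in DMSO. Feed and water ad libitum. Mice observed 2 weeks for body weight loss, lethality and other toxicity signs; sacrificed if weight loss exceeds 20%.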"}, "UACC-257": {"tested_on": "UACC-257", "test": "Cytotoxicity against human UACC257 cells after 48 hrs by SRB assay", "format": "functional", "details": "UACC-257, 48 h", "in_short": "as §6"}, "OVCAR-5": {"tested_on": "OVCAR-5", "test": "Antitumor activity against human OVCAR5 cells implanted in mouse dosed qd for 4 days by formazan dye-based hollow fiber assay", "format": "functional, organism-based", "in_short": "as §1"}, "HCT-116": {"tested_on": "HCT-116", "test": "Cytotoxicity against human HCT116 cells assessed as cell growth at 10 uM after 48 hrs by SRB assay", "format": "functional", "details": "HCT-116, 48 h, read-out: Activity", "in_short": "as §4"}, "SK-MEL-5": {"tested_on": "SK-MEL-5", "test": "Cytotoxicity against human SK-MEL-5 cells assessed as cell growth at 10 uM after 48 hrs by SRB assay", "format": "functional", "details": "SK-MEL-5, 48 h, read-out: Activity", "in_short": "as §5"}, "TK-10": {"tested_on": "TK-10", "test": "Cytotoxicity against human TK10 cells after 48 hrs by SRB assay", "format": "functional", "details": "TK-10, 48 h", "in_short": "as §6"}, "NCI-H226": {"tested_on": "NCI-H226", "test": "Cytotoxicity against human NCI-H226 cells after 48 hrs by SRB assay", "format": "functional", "details": "NCI-H226, 48 h", "in_short": "as §3"}, "HT-29": {"tested_on": "HT-29", "test": "Cytotoxicity against human HT-29 cells after 48 hrs by SRB assay", "format": "functional", "details": "HT-29, 48 h", "in_short": "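NCI ~60-line panel in RPMI-1640 with 5% fetal calf serum and 2 mM L-glutamine, pre-incubated 24 h. Compound in DMSO tested at five 10-fold concentrations (10^-4 to 10^-8 M) with 48 h continuous exposure. Growth measured by sulforhodamine B protein assay. GI50 (50% net growth inhibition), TGI (total inhibition) and LC50 (50% net cell death) derived from dose-response.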"}, "786-0": {"tested_on": "786-0", "test": "Cytotoxicity against human 786-0 cells assessed as cell growth at 10 uM after 48 hrs by SRB assay", "format": "functional", "details": "786-0, 48 h, read-out: Activity", "in_short": "as §4"}, "HOP-92": {"tested_on": "HOP-92", "test": "Cytotoxicity against human HOP92 cells assessed as cell growth at 10 uM after 48 hrs by SRB assay", "format": "functional", "details": "HOP-92, 48 h, read-out: Activity", "in_short": "as §4"}, "UO-31": {"tested_on": "UO-31", "test": "Cytotoxicity against human UO31 cells after 48 hrs by SRB assay", "format": "functional", "details": "UO-31, 48 h", "in_short": "as §6"}, "A498": {"tested_on": "A498", "test": "Cytotoxicity against human A498 cells assessed as cell growth at 10 uM after 48 hrs by SRB assay", "format": "functional", "details": "A498, 48 h, read-out: Activity", "in_short": "as §4"}, "NCI-H522": {"tested_on": "NCI-H522", "test": "Antitumor activity against human NCI-H522 cells implanted in mouse dosed qd for 4 days by formazan dye-based hollow fiber assay", "format": "functional, organism-based", "in_short": "as §1"}}, "note": "The source made the active and inactive calls. The rule behind the calls is not given here.", "data": [{"compound": "CCc1ccc(-c2ccc(=O)n(-c3ccc(S(N)(=O)=O)cc3)n2)cc1", "values": [{"measurement": "Activity", "setting": "LOX IMVI", "result": "inactive"}, {"measurement": "growth at 10 µM", "setting": "MCF7", "result": 30.1, "unit": "%"}, {"measurement": "LC50", "setting": "MDA-MB-435", "result": "> 100", "unit": "µM"}, {"measurement": "GI50", "setting": "MDA-MB-435; read-out: GI50", "result": 0.223, "unit": "µM"}, {"measurement": "GI50", "setting": "MDA-MB-435; read-out: pGI50 (converted)", "result": 0.224, "unit": "µM"}, {"measurement": "TGI", "setting": "MDA-MB-435; read-out: pTGI (converted)", "result": 2.19, "unit": "µM"}, {"measurement": "LC50", "setting": "NCI-H460", "result": 63.1, "unit": "µM"}, {"measurement": "GI50", "setting": "NCI-H460; read-out: GI50", "result": 0.438, "unit": "µM"}, {"measurement": "GI50", "setting": "NCI-H460; read-out: pGI50 (converted)", "result": 0.437, "unit": "µM"}, {"measurement": "TGI", "setting": "NCI-H460; read-out: pTGI (converted)", "result": 4.47, "unit": "µM"}, {"measurement": "growth at 10 µM", "setting": "RXF 393", "result": -31.8, "unit": "%"}, {"measurement": "growth at 10 µM", "setting": "BT-549", "result": 7.69, "unit": "%"}, {"measurement": "growth at 10 µM", "setting": "SN12C", "result": 58.4, "unit": "%"}, {"measurement": "LC50", "setting": "SR", "result": "> 100", "unit": "µM"}, {"measurement": "GI50", "setting": "SR; read-out: GI50", "result": 0.0887, "unit": "µM"}, {"measurement": "GI50", "setting": "SR; read-out: pGI50 (converted)", "result": 0.0891, "unit": "µM"}, {"measurement": "TGI", "setting": "SR; read-out: pTGI (converted)", "result": 0.49, "unit": "µM"}, {"measurement": "growth at 10 µM", "setting": "Malme-3M", "result": 35.6, "unit": "%"}, {"measurement": "growth at 10 µM", "setting": "KM12", "result": 13.6, "unit": "%"}, {"measurement": "growth at 10 µM", "setting": "HCT-15", "result": 29.7, "unit": "%"}, {"measurement": "MTD at 336 h", "setting": "[1]", "result": 400, "unit": "mg/kg"}, {"measurement": "LC50", "setting": "UACC-257", "result": "> 100", "unit": "µM"}, {"measurement": "GI50", "setting": "UACC-257; read-out: GI50", "result": "> 100", "unit": "µM"}, {"measurement": "GI50", "setting": "UACC-257; read-out: pGI50 (converted)", "result": "> 100", "unit": "µM"}, {"measurement": "TGI", "setting": "UACC-257; read-out: pTGI", "result": "> 100", "unit": "µM"}, {"measurement": "Activity", "setting": "OVCAR-5", "result": "inactive"}, {"measurement": "growth at 10 µM", "setting": "HCT-116", "result": 16.8, "unit": "%"}, {"measurement": "growth at 10 µM", "setting": "SK-MEL-5", "result": 12.9, "unit": "%"}, {"measurement": "LC50", "setting": "TK-10", "result": 77.6, "unit": "µM"}, {"measurement": "GI50", "setting": "TK-10; read-out: GI50", "result": 10.8, "unit": "µM"}, {"measurement": "GI50", "setting": "TK-10; read-out: pGI50 (converted)", "result": 11, "unit": "µM"}, {"measurement": "TGI", "setting": "TK-10; read-out: pTGI (converted)", "result": 28.8, "unit": "µM"}, {"measurement": "LC50", "setting": "NCI-H226", "result": "> 100", "unit": "µM"}, {"measurement": "GI50", "setting": "NCI-H226; read-out: GI50", "result": 13.5, "unit": "µM"}, {"measurement": "GI50", "setting": "NCI-H226; read-out: pGI50 (converted)", "result": 13.5, "unit": "µM"}, {"measurement": "TGI", "setting": "NCI-H226; read-out: pTGI", "result": "> 100", "unit": "µM"}, {"measurement": "LC50", "setting": "HT-29", "result": "> 100", "unit": "µM"}, {"measurement": "GI50", "setting": "HT-29; read-out: GI50", "result": 0.436, "unit": "µM"}, {"measurement": "GI50", "setting": "HT-29; read-out: pGI50 (converted)", "result": 0.437, "unit": "µM"}, {"measurement": "TGI", "setting": "HT-29; read-out: pTGI", "result": "> 100", "unit": "µM"}, {"measurement": "growth at 10 µM", "setting": "786-0", "result": 50, "unit": "%"}, {"measurement": "growth at 10 µM", "setting": "HOP-92", "result": 65.8, "unit": "%"}, {"measurement": "LC50", "setting": "UO-31", "result": "> 100", "unit": "µM"}, {"measurement": "GI50", "setting": "UO-31; read-out: GI50", "result": "> 100", "unit": "µM"}, {"measurement": "GI50", "setting": "UO-31; read-out: pGI50 (converted)", "result": "> 100", "unit": "µM"}, {"measurement": "TGI", "setting": "UO-31; read-out: pTGI", "result": "> 100", "unit": "µM"}, {"measurement": "growth at 10 µM", "setting": "A498", "result": 40.3, "unit": "%"}, {"measurement": "Activity", "setting": "NCI-H522", "result": "inactive"}]}]}
